In ChEMBL document CHEMBL4325914, “Design and Evaluation of Potent EGFR Inhibitors through the Incorporation of Macrocyclic Polyamine Moieties into the 4-Anilinoquinazoline Scaffold” (J Med Chem, 2018):
Activity calls are given as the source filed them. No cut-off for these calls is given here.

Legend:
A-431 = test: cells; format: functional, cell-based; details: Homo sapiens, A-431, 72 h;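 note: antiproliferative activity measured with an MTT assay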
A549 [1] = test: cells; format: functional, cell-based; details: Homo sapiens, A549, 72 h
[2] = Toxicity in human A549 cells xenografted BALB/c nude mouse assessed as effect on body weight at 30 mg/kg, ig administered every 2 days for 19 days; format: organism-based; details: in vivo, po
Outline: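 Female six-week-old BALB/c nude mice received 2.0 × 10^6 A549 cells subcutaneously. Dosing began at mean tumor size 200-400 mm3. 21 mice were randomized to vehicle (water, 30 mL/kg) or drug (30 mg/kg), both intragastric, every 2 days for 19 days. Body weight was recorded. Tumors were caliper-measured twice weekly (V = length × width²/2) and weighed at the end.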

[3] = biological target: Epidermal growth factor receptor (Homo sapiens, UniProt P00533, T790M)
A549 [4] = test: Induction of apoptosis in human A549 cells assessed as late apoptotic cells at 4 uM after 72 hrs by FITC-annexin V/propidium iodide-double staining based flow cytometry (reference value: 6.59%); format: functional
A549 [5] = test: Cytotoxicity against human A549 cells assessed as reduction in intracellular ATP levels at 8 uM after 24 hrs by luciferase-luciferin based assay; format: functional, cell-based
Outline: (§1)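 A549 cells were plated at 4000 per well and allowed to settle 12 h. They were then exposed to compound or DMSO for 24 h or 72 h. Medium was removed and reconstituted luciferase-luciferin reagent added. Luminescence was read within 1 min and converted to ATP concentration from a reference plot. Each concentration was run in quadruplicate.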

A549 [6] = test: Cytotoxicity against human A549 cells assessed as depletion of intracellular ATP levels at 2 uM after 72 hrs by luciferase-luciferin based assay; format: functional, cell-based
Outline: as §1

A549 [7] = test: Induction of apoptosis in human A549 cells assessed as early apoptotic cells at 8 uM after 72 hrs by FITC-annexin V/propidium iodide-double staining based flow cytometry (reference value: 9.38%); format: functional
[8] = biological target: Epidermal growth factor receptor (Homo sapiens, UniProt P00533)
A549 [9] = test: animal or person; format: functional, Homo sapiens; details: Mus musculus, A549, po, read-out: TGI
A549 [10] = test: Induction of apoptosis in human A549 cells assessed as late apoptotic cells at 1 uM after 72 hrs by FITC-annexin V/propidium iodide-double staining based flow cytometry (reference value: 6.59%); format: functional
A549 [11] = test: Induction of apoptosis in human A549 cells assessed as early apoptotic cells at 4 uM after 72 hrs by FITC-annexin V/propidium iodide-double staining based flow cytometry (reference value: 9.38%); format: functional
A549 [12] = test: Antitumor activity against human A549 cells xenografted in BALB/c nude mouse assessed as tumor necrosis at 30 mg/kg, ig administered every 2 days for 19 days by hematoxylin/eosin-staining based histological analysis; format: functional, organism-based
in vitro = details: mouse, L929 cells
A549 [13] = test: Cytotoxicity against human A549 cells assessed as effect on intracellular ATP levels at 0 to 2 uM after 24 hrs by luciferase-luciferin based assay; format: functional, cell-based
Outline: as §1

A549 [14] = test: Induction of apoptosis in human A549 cells assessed as early apoptotic cells at 1 uM after 72 hrs by FITC-annexin V/propidium iodide-double staining based flow cytometry (reference value: 9.38%); format: functional
A549 [15] = test: Induction of apoptosis in human A549 cells assessed as late apoptotic cells at 8 uM after 72 hrs by FITC-annexin V/propidium iodide-double staining based flow cytometry (reference value: 6.59%); format: functional
L929 = test: Cytotoxicity against mouse L929 cells assessed as cell growth inhibition after 72 hrs by MTT assay; format: cell-based; details: L929, 72 h
[16] = biological target: Receptor tyrosine-protein kinase erbB-2 (Homo sapiens, UniProt P04626); test: Inhibition of wild type human N-terminal His-tagged HER2 cytoplasmic domain (676 to 1255 residues) expressed in baculovirus expression system after 1 hr in presence of ULight-labeled peptide substrate and ATP by LANCE ultra kinase assay
A549 [17] = test: Induction of apoptosis in human A549 cells after 72 hrs by FITC-annexin V/propidium iodide-double staining based flow cytometry; format: functional, cell-based
A549 [18] = test: Cytotoxicity against human A549 cells assessed as depletion of intracellular ATP levels at 8 uM after 72 hrs by luciferase-luciferin based assay; format: functional, cell-based
Outline: as §1

A549 [19] = test: Cytotoxicity against human A549 cells assessed as effect on intracellular ATP levels at 6 uM after 24 hrs by luciferase-luciferin based assay; format: functional, cell-based
Outline: as §1

Sequence of Epidermal growth factor receptor (Homo sapiens, UniProt P00533) (P00533 whole entry): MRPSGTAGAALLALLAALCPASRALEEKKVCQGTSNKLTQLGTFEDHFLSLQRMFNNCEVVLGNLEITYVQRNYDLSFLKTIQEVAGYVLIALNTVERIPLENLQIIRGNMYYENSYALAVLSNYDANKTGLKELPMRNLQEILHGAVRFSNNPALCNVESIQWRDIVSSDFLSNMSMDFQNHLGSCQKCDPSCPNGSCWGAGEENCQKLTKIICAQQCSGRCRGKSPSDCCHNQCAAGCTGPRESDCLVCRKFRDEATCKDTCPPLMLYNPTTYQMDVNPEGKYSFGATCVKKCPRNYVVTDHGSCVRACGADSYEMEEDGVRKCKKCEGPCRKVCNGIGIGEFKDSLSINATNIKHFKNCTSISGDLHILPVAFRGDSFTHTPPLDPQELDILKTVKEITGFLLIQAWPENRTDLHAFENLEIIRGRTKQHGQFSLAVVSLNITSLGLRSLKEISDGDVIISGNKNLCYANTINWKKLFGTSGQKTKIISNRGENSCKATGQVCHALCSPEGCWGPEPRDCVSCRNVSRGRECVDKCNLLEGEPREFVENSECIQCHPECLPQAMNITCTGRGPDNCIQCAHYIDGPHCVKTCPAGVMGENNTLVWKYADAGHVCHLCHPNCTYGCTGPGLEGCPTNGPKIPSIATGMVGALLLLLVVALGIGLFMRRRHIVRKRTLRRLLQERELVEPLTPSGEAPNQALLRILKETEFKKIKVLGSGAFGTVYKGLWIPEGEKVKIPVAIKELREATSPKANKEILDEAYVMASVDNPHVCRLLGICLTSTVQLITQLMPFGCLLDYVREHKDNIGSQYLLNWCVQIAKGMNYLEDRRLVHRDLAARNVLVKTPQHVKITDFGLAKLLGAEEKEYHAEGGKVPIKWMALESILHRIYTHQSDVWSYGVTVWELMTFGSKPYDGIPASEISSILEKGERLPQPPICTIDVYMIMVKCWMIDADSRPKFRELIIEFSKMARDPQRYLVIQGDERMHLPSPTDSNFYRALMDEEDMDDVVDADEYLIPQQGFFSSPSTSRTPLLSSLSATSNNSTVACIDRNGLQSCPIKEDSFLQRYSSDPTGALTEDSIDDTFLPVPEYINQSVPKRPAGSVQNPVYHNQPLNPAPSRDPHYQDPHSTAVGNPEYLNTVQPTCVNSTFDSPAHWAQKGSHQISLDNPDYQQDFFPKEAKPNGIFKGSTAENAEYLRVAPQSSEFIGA
Sequence of Receptor tyrosine-protein kinase erbB-2 (P04626 whole entry, the tested form may be a part): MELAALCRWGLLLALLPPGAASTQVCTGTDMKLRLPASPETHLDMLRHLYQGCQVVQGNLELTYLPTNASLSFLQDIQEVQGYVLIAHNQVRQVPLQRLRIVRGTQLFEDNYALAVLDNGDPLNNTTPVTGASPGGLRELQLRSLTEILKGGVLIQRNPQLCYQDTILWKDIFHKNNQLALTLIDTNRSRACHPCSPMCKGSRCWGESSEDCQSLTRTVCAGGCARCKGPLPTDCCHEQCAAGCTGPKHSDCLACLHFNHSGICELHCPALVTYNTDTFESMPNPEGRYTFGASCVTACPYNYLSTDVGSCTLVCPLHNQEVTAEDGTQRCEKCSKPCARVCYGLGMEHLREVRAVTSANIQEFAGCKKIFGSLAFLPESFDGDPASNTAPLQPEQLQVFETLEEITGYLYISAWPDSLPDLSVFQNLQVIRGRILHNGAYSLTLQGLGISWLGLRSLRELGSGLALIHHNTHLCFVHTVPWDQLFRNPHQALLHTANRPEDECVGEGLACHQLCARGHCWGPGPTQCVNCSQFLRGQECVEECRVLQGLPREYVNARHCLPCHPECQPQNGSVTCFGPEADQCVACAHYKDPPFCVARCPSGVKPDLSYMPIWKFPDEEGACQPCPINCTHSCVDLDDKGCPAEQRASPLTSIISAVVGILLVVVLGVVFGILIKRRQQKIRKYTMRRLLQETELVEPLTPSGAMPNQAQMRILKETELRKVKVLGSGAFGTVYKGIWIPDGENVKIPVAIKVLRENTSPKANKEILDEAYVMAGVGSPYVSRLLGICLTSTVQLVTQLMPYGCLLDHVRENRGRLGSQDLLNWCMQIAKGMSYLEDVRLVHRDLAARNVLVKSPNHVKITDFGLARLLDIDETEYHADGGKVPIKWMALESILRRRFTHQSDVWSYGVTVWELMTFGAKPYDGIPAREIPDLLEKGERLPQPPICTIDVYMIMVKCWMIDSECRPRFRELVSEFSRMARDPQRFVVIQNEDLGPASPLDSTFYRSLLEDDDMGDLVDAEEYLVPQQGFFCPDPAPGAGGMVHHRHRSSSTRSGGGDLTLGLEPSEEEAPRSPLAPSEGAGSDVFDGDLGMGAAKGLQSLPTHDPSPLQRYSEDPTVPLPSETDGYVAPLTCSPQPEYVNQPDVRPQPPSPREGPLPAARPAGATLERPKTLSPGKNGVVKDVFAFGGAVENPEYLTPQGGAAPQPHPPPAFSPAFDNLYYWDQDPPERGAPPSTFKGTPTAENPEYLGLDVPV
Sequence of Epidermal growth factor receptor (Homo sapiens, UniProt P00533, T790M) (P00533 25-1210 T790M limits assumed): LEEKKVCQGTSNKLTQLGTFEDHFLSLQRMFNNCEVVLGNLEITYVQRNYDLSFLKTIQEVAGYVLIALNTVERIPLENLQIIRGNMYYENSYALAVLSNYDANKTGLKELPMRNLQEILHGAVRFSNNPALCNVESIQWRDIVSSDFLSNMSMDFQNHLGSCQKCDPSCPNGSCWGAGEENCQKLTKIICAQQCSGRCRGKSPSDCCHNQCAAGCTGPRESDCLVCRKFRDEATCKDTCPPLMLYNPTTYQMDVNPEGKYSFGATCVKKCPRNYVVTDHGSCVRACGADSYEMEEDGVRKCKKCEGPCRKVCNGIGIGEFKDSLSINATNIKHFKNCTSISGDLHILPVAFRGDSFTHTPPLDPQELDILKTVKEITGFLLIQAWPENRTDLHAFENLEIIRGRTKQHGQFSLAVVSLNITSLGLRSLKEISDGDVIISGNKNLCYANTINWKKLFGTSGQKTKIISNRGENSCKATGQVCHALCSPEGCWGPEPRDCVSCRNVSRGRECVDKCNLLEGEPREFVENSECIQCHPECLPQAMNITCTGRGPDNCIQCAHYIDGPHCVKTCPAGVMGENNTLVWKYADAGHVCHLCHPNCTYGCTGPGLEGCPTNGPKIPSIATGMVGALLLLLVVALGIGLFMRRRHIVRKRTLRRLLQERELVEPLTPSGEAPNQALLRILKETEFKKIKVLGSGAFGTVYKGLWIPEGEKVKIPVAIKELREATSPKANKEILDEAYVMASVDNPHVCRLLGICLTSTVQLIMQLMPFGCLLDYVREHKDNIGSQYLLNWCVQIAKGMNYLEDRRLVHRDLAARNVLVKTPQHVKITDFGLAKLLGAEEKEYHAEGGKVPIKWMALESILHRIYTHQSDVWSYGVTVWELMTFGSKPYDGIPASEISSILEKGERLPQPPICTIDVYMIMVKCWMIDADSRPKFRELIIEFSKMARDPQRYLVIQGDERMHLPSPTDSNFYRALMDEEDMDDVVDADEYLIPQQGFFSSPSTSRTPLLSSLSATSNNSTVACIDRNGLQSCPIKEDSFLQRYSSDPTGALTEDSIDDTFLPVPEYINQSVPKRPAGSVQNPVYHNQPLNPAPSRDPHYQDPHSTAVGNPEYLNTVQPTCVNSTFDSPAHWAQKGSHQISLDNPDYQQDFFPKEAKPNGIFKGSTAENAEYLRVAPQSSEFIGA

Compound	IC50 (A-431) [µM]	IC50 (A549 [1]) [µM]	further results
COc1cc2ncnc(Nc3ccc(OCc4cccc(F)c4)c(Cl)c3)c2cc1OCCCN1CCNCCNCCNCC1	0.958	3.4	Activity [2]: Non-Toxic; IC50 [3]: 0.0165 µM; Activity (A549 [4]): 4.36%; Activity (A549 [5]): Active; Activity (A549 [6]): Active; Activity (A549 [7]): 81.53%; IC50 [8]: 0.0014 µM; inhibition in vivo at 30 mg/kg (A549 [9]): 44.2%; Activity (A549 [10]): 11.16%; Activity (A549 [11]): 54.62%; Activity (A549 [12]): Active; inhibition at 72 h, 1 µM (in vitro): 37.6%; Activity (A549 [13]): inactive; Activity (A549 [14]): 6.25%; Activity (A549 [15]): 7.94%; IC50 (L929): 2.74 µM; IC50 [16]: 0.0021 µM; Activity (A549 [17]): Dose-dependent effect
COc1cc2ncnc(Nc3cccc(I)c3)c2cc1OCCCN1CCNCCNCCNCC1	2.54	14.5	–
CCc1cc(Br)ccc1Nc1ncnc2cc(OC)c(OCCCN3CCNCCNCCNCC3)cc12	5.65	> 50	–
COc1cc2ncnc(Nc3cccc(Br)c3)c2cc1OCCCN1CCNCCNCC1	2.32	34.3	–
COc1cc2ncnc(Nc3cccc(F)c3)c2cc1OCCCN1CCNCCNCCNCC1	1.86	> 50	–
COc1cc2ncnc(Nc3ccc(F)c(Cl)c3)c2cc1OCCCN1CCOCC1 [GEFITINIB]	–	–	Activity [2]: Non-Toxic; Activity (A549 [5]): Active; Activity (A549 [7]): 20.72%; Activity (A549 [13]): inactive; Activity (A549 [15]): 7.05%
C#Cc1cccc(Nc2ncnc3cc(OC)c(OCCCN4CCNCCNCCNCC4)cc23)c1	1.11	28.6	–
COc1cc2ncnc(Nc3ccc(Cl)cc3Cl)c2cc1OCCCN1CCNCCNCCNCC1	4.38	23.8	–
COc1cc2ncnc(Nc3ccc(C#N)cc3F)c2cc1OCCCN1CCNCCNCCNCC1	6.37	> 50	–
COc1cc2ncnc(Nc3ccc(C#N)cc3F)c2cc1OCCCN1CCNCCNCC1	12.7	> 50	–
COc1cc2ncnc(Nc3ccc(F)c(Br)c3)c2cc1OCCCN1CCNCCNCC1	1.06	34.3	–
COc1cc2ncnc(Nc3ccc(Cl)c(C(F)(F)F)c3)c2cc1OCCCN1CCNCCNCCNCC1	1.71	5.35	–
COc1cc2ncnc(Nc3cccc(C(F)(F)F)c3)c2cc1OCCCN1CCNCCNCCNCC1	1.95	15.7	–
COc1cc2ncnc(Nc3ccc(OCc4cccc(F)c4)c(Cl)c3)c2cc1OCCCN1CCNCCNCC1	0.442	7.25	IC50 [3]: 0.0406 µM; Activity (A549 [5]): Active; IC50 [8]: 0.0003 µM; Activity (A549 [18]): Active; Activity (A549 [13]): inactive; IC50 [16]: 0.0096 µM
COc1cc2ncnc(Nc3ccc(F)c(Cl)c3)c2cc1OCCCN1CCNCCNCC1	1.31	> 50	IC50 [8]: 0.0083 µM
COc1cc2ncnc(Nc3ccc(Cl)cc3Cl)c2cc1OCCCN1CCNCCNCC1	4.08	44.2	–
COc1cc2ncnc(Nc3cccc(Cl)c3)c2cc1OCCCN1CCNCCNCC1	1.12	> 50	–
COc1cc2ncnc(Nc3ccc(F)c(Cl)c3)c2cc1OCCCN1CCNCCNCCNCC1	1.01	20.2	IC50 [8]: 0.0066 µM
CCc1cc(Br)ccc1Nc1ncnc2cc(OC)c(OCCCN3CCNCCNCC3)cc12	18.8	> 50	–
COc1cc2ncnc(Nc3cccc(I)c3)c2cc1OCCCN1CCNCCNCC1	2.21	26.2	–
COc1cc2ncnc(Nc3cccc(Br)c3)c2cc1OCCCN1CCNCCNCCNCC1	1.05	14.7	–

Now from value to molecule, other results behind:

IC50 (A-431) [µM]	IC50 (A549 [1]) [µM]	Compound	further results
1.58	11.8	COc1cc2ncnc(Nc3ccc(F)c(Br)c3)c2cc1OCCCN1CCNCCNCCNCC1	–
1.84	15.2	COc1cc2ncnc(Nc3ccc(Br)cc3F)c2cc1OCCCN1CCNCCNCCNCC1	–
0.561	16.1	COc1cc2ncnc(Nc3ccc(Br)cc3F)c2cc1OCCCN1CCNCCNCC1	IC50 [8]: 0.0282 µM
7.91	> 50	COc1cc2ncnc(Nc3cccc(F)c3)c2cc1OCCCN1CCNCCNCC1	–
3.21	> 50	COc1cccc(Nc2ncnc3cc(OC)c(OCCCN4CCNCCNCCNCC4)cc23)c1	–
1.42	27.1	COc1cc2ncnc(Nc3cccc(Cl)c3)c2cc1OCCCN1CCNCCNCCNCC1	–
8.53	> 50	COc1cccc(Nc2ncnc3cc(OC)c(OCCCN4CCNCCNCC4)cc23)c1	–
2.23	> 50	C#Cc1cccc(Nc2ncnc3cc(OC)c(OCCCN4CCNCCNCC4)cc23)c1	–
1.56	37.3	COc1cc2ncnc(Nc3cccc(C(F)(F)F)c3)c2cc1OCCCN1CCNCCNCC1	–
–	3.64	CS(=O)(=O)CCNCc1ccc(-c2ccc3ncnc(Nc4ccc(OCc5cccc(F)c5)c(Cl)c4)c3c2)o1 [LAPATINIB]	Activity (A549 [19]): Active; Activity (A549 [7]): 52.04%; inhibition at 72 h, 1 µM (in vitro): 35%; Activity (A549 [13]): inactive; Activity (A549 [15]): 5.73%; IC50 (L929): 2.05 µM
2.98	6.23	COc1cc2ncnc(Nc3ccc(Cl)c(C(F)(F)F)c3)c2cc1OCCCN1CCNCCNCC1	–
